The target of data set [1] is Signal transducer and activator of transcription 3 (Homo sapiens, UniProt P40763). Nature of the data set: Induction of STAT3 degradation in human MOLM-16 cells assessed as decrease in STAT3 level at 10 uM incubated for 4 hrs by proteomic analysis. Type of data set: cell-based. As to conditions: MOLM16. Put shortly: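 MOLM-16 cells treated with 1 or 10 μM for 4 h. Protein levels measured by quantitative proteomics across more than 7000 proteins.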

In data set [2] the target is T1, Signal transducer and activator of transcription 5A (Homo sapiens, UniProt P42229).
T1 sequence (P42229 whole entry): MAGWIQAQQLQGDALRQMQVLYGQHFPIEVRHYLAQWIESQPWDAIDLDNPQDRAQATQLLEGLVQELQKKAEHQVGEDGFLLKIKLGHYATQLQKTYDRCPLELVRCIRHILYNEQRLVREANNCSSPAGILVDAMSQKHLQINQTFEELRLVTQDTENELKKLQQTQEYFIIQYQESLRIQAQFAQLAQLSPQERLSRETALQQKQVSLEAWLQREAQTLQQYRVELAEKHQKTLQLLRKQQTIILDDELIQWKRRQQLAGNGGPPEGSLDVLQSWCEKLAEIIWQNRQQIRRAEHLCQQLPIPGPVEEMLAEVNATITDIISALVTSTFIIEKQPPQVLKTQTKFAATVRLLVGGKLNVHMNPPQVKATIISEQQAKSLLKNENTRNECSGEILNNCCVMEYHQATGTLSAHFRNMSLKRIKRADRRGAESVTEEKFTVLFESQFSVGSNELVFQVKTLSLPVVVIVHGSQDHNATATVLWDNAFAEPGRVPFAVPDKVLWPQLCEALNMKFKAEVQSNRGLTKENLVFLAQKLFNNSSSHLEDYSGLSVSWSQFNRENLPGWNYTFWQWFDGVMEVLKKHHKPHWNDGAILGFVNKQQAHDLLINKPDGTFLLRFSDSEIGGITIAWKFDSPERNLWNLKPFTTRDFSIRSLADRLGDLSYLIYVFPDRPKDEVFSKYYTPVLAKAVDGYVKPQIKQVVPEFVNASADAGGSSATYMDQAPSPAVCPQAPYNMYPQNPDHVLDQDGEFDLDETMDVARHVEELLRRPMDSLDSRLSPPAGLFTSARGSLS
The data set is described as follows: Binding affinity to human recombinant STAT5A assessed as dissociation constant incubated for 15 mins by biolayer interferometry. Put shortly:
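Biolayer interferometry with recombinant human STAT1, STAT2, STAT3, STAT4, STAT5A, STAT5B or STAT6 proteins containing their SH2 domain. Compound run in 2× serial dilutions from 200 nM. Kd taken from steady-state fitting of equilibrium responses against concentration using a 1:1 binding model.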
(In general: In BLI a coated tip is dipped into the sample, and binding shifts an interference pattern.)

Data set [3] can be described thus: Stability of the compound in PEG400/phosphate buffer saline measured upto 100 hrs by LC/MS/MS analysis. Type of data set: physicochemical. Put shortly:
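Compound incubated at room temperature in dosing vehicle (10% PEG400/90% phosphate buffered saline); percentages of parent and conversion products determined at time points up to 96 h.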

In data set [4] the target is T2, Protein cereblon/Signal transducer and activator of transcription 5A (Homo sapiens) (UniProt P42229+Q96SW2). Nature of the data set: Protac activity at CRBN/STAT5 in human MOLM16 cells assessed as STAT5 degradation at 0.25 to 100 uM incubated for 4 hrs by Western blot analysis. The class given is cell-based. The note with it: dose 0.25-100 µM. Put shortly: (§1)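 Cells treated 4 h with compounds across 25 nM to 100 μM; STAT proteins detected by Western blot with GAPDH as loading control; STAT3 DC50 estimated by densitometry of STAT3 relative to GAPDH. Applies to MOLM-16 for all STATs, and to SU-DHL-1 and SUP-M2 for STAT3.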
T2 sequence (Q96SW2 whole entry, looked up, one chain of several): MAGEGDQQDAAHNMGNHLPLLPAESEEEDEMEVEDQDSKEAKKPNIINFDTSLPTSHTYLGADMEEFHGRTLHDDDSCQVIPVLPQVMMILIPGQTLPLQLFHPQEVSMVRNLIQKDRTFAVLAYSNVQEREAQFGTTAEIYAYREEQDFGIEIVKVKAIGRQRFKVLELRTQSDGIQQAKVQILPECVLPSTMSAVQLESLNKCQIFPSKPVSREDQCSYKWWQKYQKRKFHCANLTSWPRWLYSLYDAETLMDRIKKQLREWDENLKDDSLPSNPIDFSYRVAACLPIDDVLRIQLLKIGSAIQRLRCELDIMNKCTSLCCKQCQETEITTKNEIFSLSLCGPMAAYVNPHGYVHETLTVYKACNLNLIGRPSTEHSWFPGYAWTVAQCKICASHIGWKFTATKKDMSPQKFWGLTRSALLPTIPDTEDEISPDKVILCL
For orientation: A western blot detects proteins with antibodies after separation by electrophoresis.

Data set [5] deals with T2, Protein cereblon/Signal transducer and activator of transcription 5A (Homo sapiens). Nature of the data set: Protac activity at CRBN/STAT5 in human SU-DHL-1 cells […] at 0.25 to 100 uM incubated for 4 hrs by Western blot analysis. Type of data set: cell-based. As to conditions: dose lower 0.25 µM.
Data set [6] addresses Protein cereblon/Signal transducer and activator of transcription 3 (Homo sapiens, UniProt P40763+Q96SW2). Nature of the data set: Protac activity at CRBN/STAT3 in human MOLM-16 cells assessed as degradation of STAT3 incubated for 4 hrs by western blot analysis. The class given is cell-based. As to conditions: molm16. Put shortly: as §1
Data set [7] concerns the target Protein cereblon/Signal transducer and activator of transcription 1-alpha/beta (Homo sapiens) (UniProt P42224+Q96SW2). The data set is described as follows: Protac activity at CRBN/STAT1 in human MOLM16 cells assessed as STAT1 degradation at 0.25 to 100 uM incubated for 4 hrs by Western blot analysis. Type of data set: cell-based. As to conditions: dose 0.25-100 µM. Put shortly:
as §1

The source made the active and inactive calls. No cut-off for these calls is given here.

Sequence of Protein cereblon/Signal transducer and activator of transcription 3 (P40763 whole entry): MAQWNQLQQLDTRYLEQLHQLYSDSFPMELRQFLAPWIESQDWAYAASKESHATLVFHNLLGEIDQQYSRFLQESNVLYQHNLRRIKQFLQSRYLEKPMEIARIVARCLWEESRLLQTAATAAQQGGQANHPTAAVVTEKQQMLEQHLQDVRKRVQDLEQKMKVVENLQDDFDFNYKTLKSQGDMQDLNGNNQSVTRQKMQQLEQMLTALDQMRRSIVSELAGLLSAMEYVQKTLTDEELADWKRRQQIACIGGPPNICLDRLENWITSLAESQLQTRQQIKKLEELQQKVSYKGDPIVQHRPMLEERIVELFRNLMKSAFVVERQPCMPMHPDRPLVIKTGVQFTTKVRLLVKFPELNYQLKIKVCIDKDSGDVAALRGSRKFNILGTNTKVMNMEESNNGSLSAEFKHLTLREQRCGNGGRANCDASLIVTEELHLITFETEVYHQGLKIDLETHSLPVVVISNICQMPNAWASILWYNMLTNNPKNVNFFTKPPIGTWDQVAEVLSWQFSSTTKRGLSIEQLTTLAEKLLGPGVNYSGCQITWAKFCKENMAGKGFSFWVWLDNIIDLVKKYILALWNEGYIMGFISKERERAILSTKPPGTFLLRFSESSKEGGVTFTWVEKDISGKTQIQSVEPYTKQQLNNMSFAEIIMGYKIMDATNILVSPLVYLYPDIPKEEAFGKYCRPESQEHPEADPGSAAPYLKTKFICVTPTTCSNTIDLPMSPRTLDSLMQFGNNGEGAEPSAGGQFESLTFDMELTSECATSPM
Sequence of Protein cereblon/Signal transducer and activator of transcription 3 (Q96SW2 whole entry): as the sequence (Q96SW2 whole entry, looked up, one chain of several) above
Sequence of Signal transducer and activator of transcription 3 (P40763 whole entry): as the sequence (P40763 whole entry) above

For orientation: Kd means the free concentration of one partner at which half of the binding sites on the other are occupied at equilibrium, for simple one-to-one binding. Regarding `NC(=O)CC[C@H](NC(=O)[C@@H]1CC[C@@H]2CCN(C(=O)CCCCCC#Cc3cccc4c3CN(C3CCC(=O)NC3=O)C4=O)C[C@H](NC(=O)c3cc4cc(C(=O)P(=O)(O)O)ccc4[nH]3)C(=O)N21)C(=O)NC(c1ccccc1)c1ccccc1` (some centres not stated), the outcome in data set [1] was Active. For the same compound, the Kd in data set [2] was more than 10 nM. For the same compound, the Stabilty entry in data set [3] is “Stable”.

What is called DC50 is the concentration giving 50% degradation. Turning to `NC(=O)CC[C@H](NC(=O)[C@@H]1CC[C@@H]2CCN(C(=O)CCCCCC#Cc3cccc4c3CN(C3CCC(=O)NC3=O)C4=O)C[C@H](NC(=O)c3cc4cc(C(F)(F)P(=O)(O)O)ccc4[nH]3)C(=O)N21)C(=O)NC(c1ccccc1)c1ccccc1` (some centres not stated), the result in data set [4], in data set [5] and in data set [7] was inactive. Also, in data set [6], the DC50 is 380 nM.

Source of the values: ChEMBL document CHEMBL4706770, “SD-91 as A Potent and Selective STAT3 Degrader Capable of Achieving Complete and Long-Lasting Tumor Regression” (ACS Med Chem Lett, 2021).
